17 molecules from ChEMBL document CHEMBL5260830, “Breakthroughs in neuroactive steroid drug discovery” (Bioorg Med Chem Lett, 2018) can be followed below.

A value given as a limit tells only on which side of the number the result lay.

Series [1] addresses GABA-A receptor; anion channel. In words: Displacement of [35S]-TBPS from rat synaptosomes GABAA receptor incubated for 90 mins by liquid scintillation counting method. It counts as subcellular, Synaptosome. On the technique in general: Loss of bound radioactivity is the signal in a displacement assay; it reports binding, not function.
The target of series [2] is Glutamate NMDA receptor; GRIN1/GRIN2B (Homo sapiens, UniProt Q05586+Q13224). Put plainly: Inhibition of GluN1/GluN2B NMDA receptor (unknown origin) expressed in HEK293 cells. It counts as cell-based. Summed up: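 Potency measured in HEK293 cells transfected with rat GluN1 and GluN2B subunits.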
Chain of Glutamate NMDA receptor; GRIN1/GRIN2B (Q13224 whole entry, other chains not shown): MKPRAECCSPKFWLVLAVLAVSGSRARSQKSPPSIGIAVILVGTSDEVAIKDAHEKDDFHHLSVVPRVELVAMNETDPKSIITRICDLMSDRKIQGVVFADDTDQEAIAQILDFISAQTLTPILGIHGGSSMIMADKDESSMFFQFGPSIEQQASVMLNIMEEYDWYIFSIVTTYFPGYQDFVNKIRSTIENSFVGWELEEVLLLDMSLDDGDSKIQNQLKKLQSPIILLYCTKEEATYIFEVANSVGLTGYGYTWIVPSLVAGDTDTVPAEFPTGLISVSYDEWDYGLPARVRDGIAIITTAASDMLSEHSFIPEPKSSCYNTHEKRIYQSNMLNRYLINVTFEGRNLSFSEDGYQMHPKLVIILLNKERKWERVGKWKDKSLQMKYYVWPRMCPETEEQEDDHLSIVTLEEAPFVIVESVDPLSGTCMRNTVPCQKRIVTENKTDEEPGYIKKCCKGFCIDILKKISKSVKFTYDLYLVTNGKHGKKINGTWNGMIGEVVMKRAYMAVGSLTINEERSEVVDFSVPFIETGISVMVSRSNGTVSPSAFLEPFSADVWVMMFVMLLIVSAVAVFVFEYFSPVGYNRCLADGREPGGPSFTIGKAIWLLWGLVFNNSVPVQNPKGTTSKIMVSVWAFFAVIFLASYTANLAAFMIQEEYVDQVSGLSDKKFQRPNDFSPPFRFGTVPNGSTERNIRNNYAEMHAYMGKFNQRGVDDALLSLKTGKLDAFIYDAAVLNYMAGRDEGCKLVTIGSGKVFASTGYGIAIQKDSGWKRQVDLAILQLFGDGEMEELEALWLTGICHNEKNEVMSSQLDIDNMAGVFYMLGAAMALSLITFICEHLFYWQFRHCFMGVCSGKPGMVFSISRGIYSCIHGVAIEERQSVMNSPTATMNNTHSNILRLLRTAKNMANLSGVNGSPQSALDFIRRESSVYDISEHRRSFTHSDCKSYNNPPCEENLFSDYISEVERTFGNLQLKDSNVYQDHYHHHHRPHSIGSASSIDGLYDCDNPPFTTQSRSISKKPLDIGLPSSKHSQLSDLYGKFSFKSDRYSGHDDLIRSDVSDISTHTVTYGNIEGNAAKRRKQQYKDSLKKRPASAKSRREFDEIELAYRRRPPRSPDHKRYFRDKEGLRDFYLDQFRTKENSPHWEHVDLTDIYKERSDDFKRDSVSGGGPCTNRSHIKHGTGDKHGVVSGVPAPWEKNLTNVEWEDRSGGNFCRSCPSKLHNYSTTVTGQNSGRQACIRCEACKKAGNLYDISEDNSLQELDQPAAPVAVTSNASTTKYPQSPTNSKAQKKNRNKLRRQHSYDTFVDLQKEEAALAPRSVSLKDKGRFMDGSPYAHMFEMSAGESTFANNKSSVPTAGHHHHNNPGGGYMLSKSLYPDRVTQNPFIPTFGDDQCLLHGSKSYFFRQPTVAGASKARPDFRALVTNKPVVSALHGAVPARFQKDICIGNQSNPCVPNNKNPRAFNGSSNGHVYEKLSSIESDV
The target in series [3] is GABA-A receptor; anion channel. Put plainly: Displacement of [35S]-TBPS GABAA receptor in Wistar rat brain membrane incubated for 60 mins by competitive binding assay. The series is classed as cell membranes.
The species entered for series [4] is Mus musculus. Put plainly: Anticonvulsant activity in 6-Hz induced seizure mouse model assessed as protection against 6-Hz induced seizure. The series is classed as functional. In outline:
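Tonic currents recorded from voltage-clamped ([…]) dentate gyrus granule cells of wild-type female mice. Value is fold potentiation of the mean normalized tonic response to 1 µM GABA, from four to eight cells per steroid and concentration. Anticonvulsant ED50 determined in the mouse 6-Hz psychomotor seizure model.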

Series [5] has as its target GABA-A receptor; anion channel (Homo sapiens) (UniProt P14867+P47870+P18507+P28472+P48169+Q99928+Q9UN88+P34903+O00591+O14764+Q8N1C3+P18505+P78334+P47869+P31644+Q16445). Put plainly: Potentiation of NAS mediated GABA (unknown origin) tonic effect assessed as fold potentiation. The series is classed as protein-complex assay. Conditions: filed as activator.
A short description of series [6]: Permeability coefficient across apical to basolateral side in human Caco-2 cells assessed as drug recovery at pH 7.4. The series is classed as ADME, cell-based. Conditions: Caco-2, pH 7.4, read-out: Drug recovery.
Series [7] is described as follows: Permeability coefficient across apical to basolateral side in human Caco-2 cells at pH 7.4. The settings on record: Caco-2, pH 7.4, read-out: permeability. The series is classed as ADME, cell-based. (In general: Caco-2 cells form a polarised layer with tight junctions and transporters.)

In general, IC50 refers to the point on the concentration scale where inhibition reaches its midpoint. A high value points to weaker potency in that assay. Molecule `CC(=O)[C@H]1CC[C@H]2[C@@H]3CC[C@@H]4C[C@H](O)C[C@@H]5O[C@H](C[C@]12C)[C@@H]3[C@]45C` had an IC50 in series [1] of 490 nM.
`C[C@@]12CCC[C@H]1[C@@H]1CC[C@@H]3C[C@H](NC(=O)CC(=O)O)CC[C@]3(C)[C@H]1CC2` returned an IC50 in series [2] of 15400 nM.
Turning to `COCCC(CO)(CCOC)C(=O)[C@H]1CC[C@H]2[C@@H]3CC[C@H]4C[C@@H]5O[C@@H]5C[C@]4(C)[C@H]3CC[C@]12C`, the IC50 in series [3] was found to be 5000 nM. That is a single-digit micromolar value.
Still for that read-out and setting: then `COCC(=O)[C@H]1CC[C@H]2[C@@H]3CC[C@H]4C[C@@H]5O[C@@H]5C[C@]4(C)[C@H]3CC[C@]12C`, with 625 nM.
For `CC(=O)[C@H]1CC[C@H]2[C@@H]3CC[C@@H]4C[C@H](OC(=O)[C@@H](N)CCC(=O)O)CC[C@]4(C)[C@H]3CC[C@]12C`, the IC50 in series [2] worked out at 51700 nM. This counts as double-digit micromolar.
Regarding `CC(=O)[C@H]1CC[C@H]2[C@@H]3C[C@H]4OC[C@@]5(CC[C@@H](O)CC45)[C@H]3CC[C@]12C` (some centres not stated), the IC50 in series [1] turned out to be 141 nM.
What is called ED50 is the midpoint of the dose-response relation. As for `CC(=O)[C@H]1CC[C@H]2[C@@H]3CC[C@H]4C[C@H](O)CC[C@]4(C)[C@H]3CC[C@]12C` [BREXANOLONE], the IC50 in series [1] was found to be 86 nM. The ED50 in series [4] was 4.2 mg/kg. Besides, in series [5], the fold change (FC) came to 4.36.
As to `CC(=O)[C@H]1CC[C@H]2[C@@H]3CC[C@H]4C[C@H](O)CC[C@]4(C)[C@H]3C(=O)C[C@]12C` [ALFAXALONE], the ED50 in series [4] worked out at 8.8 mg/kg. For the same molecule, in series [5], the fold change (FC) was found to be 1.98.
For the molecule `CC(=O)[C@H]1CC[C@H]2[C@@H]3CC[C@H]4C[C@@H]5O[C@@H]5C[C@]4(C)[C@H]3CC[C@]12C`, the IC50 in series [3] was 255 nM. That is a sub-micromolar value.
In turn, `C[C@@]12CCC[C@H]1[C@@H]1CC[C@@H]3C[C@H](NC(=O)O)CC[C@]3(C)[C@H]1CC2` returned an IC50 in series [2] of 21700 nM.
On to `CC(=O)[C@H]1CC[C@H]2[C@@H]3CC[C@H]4C[C@H](O)C[C@H]5O[C@H](C[C@]12C)[C@@H]3[C@]45C`, for which the half-maximal inhibitory concentration (IC50) in series [1] is 93 nM. This counts as double-digit nanomolar.
Same read-out and setting: to `CC(=O)[C@H]1CC[C@H]2[C@@H]3CCC4=C[C@H](O)C[C@@H]5O[C@H](C[C@]12C)[C@@H]3[C@]45C` belongs 72 nM.
In the case of `CC(=O)[C@H]1CC[C@H]2[C@@H]3CC[C@@H]4C[C@H](O)CC[C@]4(C)[C@H]3CC[C@]12C` [ELTANOLONE], the ED50 in series [4] was determined as 7.7 mg/kg. Also, the fold change (FC) in series [5] is 2.24.
Taken in the same sequence, the figures for `CC(=O)[C@H]1CC[C@H]2[C@@H]3CC[C@H]4C[C@@H](O)CC[C@]4(C)[C@H]3CC[C@]12C` [SEPRANOLONE] were above 100 mg/kg and 0.76.
Taken in the same sequence, the figures for `C[C@]12CC[C@@H](O)C[C@@H]1CC[C@@H]1[C@@H]2CC[C@]2(C)[C@@H](C(=O)CO)CC[C@@H]12` were 5 mg/kg and 3.52.
Consider `C[C@@]12CCC[C@H]1[C@@H]1CC[C@@H]3C[C@H](NC(=O)[C@@H](N)CC(=O)O)CC[C@]3(C)[C@H]1CC2`, for which the recovery in series [6] was below 50%. The Papp A→B in series [7] came to 0.22 ×10⁻⁶ cm/s. Besides, the IC50 in series [2] is 1000 nM.
On to `C[C@@]12CCC[C@H]1[C@@H]1CC[C@@H]3C[C@H](NC(=O)[C@@H](N)CCC(=O)O)CC[C@]3(C)[C@H]1CC2`, for which the recovery in series [6] was below 50%. For the same molecule, the Papp A→B in series [7] stood at 0.22 ×10⁻⁶ cm/s. This molecule yielded an IC50 in series [2] of 1400 nM.
